Sampled rows, rich in hits. Any-hit rate of the full collection: about 5.8%.
Cl transport mod: modulators of human KCC2 chloride dependent transport; Q9H2X9; KCC2 cells, thallium flux FluoZin-2 fluorescence; B-score of Tl+ flux slope (higher = more flux/activation; lower = inhibition) at 10 µM; 2.2% of 190,000 active; AID 1456;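 active means thallium flux slope and its plate-corrected score both differing from the plate sample mean at a set confidence after two filtering rounds, in either direction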;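 further: slope of fluorescence scaled to starting intensity during 10 to 20 s after thallium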
NCF1 inh: inhibitors of human p47phox binding | P14598 | p47phox/p22phox peptide binding, fluorescence polarization, 2 h | inhibition, % at 24.7 µM | 0.53% of 220,000 active | AID 1274;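 active means inhibition above about 30%, limit read from the data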
14-3-3 Bad PPI: disrupts binding of bovine 14-3-3 zeta to phospho-Bad peptide. 0.71% of 220,000 active. inhibition, % at 21.7 µM. P63103. TR-FRET 14-3-3zeta/Dy647-pBad peptide displacement, 1 h;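 active means inhibition above about 70%, limit read from the data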
Target sequence (P63103 whole entry, looked up): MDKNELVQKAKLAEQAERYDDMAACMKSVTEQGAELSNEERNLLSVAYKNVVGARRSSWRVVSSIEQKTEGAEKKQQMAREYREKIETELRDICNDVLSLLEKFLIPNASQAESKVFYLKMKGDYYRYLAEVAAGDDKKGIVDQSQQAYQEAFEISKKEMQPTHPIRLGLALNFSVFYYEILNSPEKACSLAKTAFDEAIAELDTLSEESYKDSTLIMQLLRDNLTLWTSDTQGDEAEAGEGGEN
WT yeast gro inh: growth inhibition of WT yeast, mitochondrial fusion screen; inhibition, % at 10 µM; mitochondrial fusion phenotypic screen, WT strain; 2.1% of 190,000 active; in the data active means inhibition above about 58%; tested in S. cerevisiae
RBBP9 inh: blocks human serine hydrolase RBBP9. O75884. recombinant RBBP9, FP-Rh probe fluorescence polarization. inhibition, % at 7.94 µM. 0.2% of 220,000 active. AID 1515;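 active means inhibition above the campaign mean of all tested compounds plus 3 SD, cut at about 14% in these data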
Target sequence (O75884 whole entry, looked up): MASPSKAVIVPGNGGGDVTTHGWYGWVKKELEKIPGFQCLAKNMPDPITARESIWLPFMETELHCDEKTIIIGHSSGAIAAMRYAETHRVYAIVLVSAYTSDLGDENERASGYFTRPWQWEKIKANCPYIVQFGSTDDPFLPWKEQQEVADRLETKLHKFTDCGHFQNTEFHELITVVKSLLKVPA
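Assay system: recombinant human RBBP9; Reagent: Serine-hydrolase probe FP-Rh, 375 nM pre-mixing; Doses: 7.94 µM single dose, 0.794% DMSO; Incubation: 30 min then 45 min, 25 °C; Detection: fluorescence polarization (mP), excitation 525 nm, emission 598 nm; Evaluation: percent inhibition from mP, scaled between DMSO and no-protein wells.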
ROMK mod: modulates human ROMK potassium channel activity | Tet-inducible ROMK, thallium flux fluorescence; actives lie on both sides | B-score at 10 µM | 2% of 130,000 active | AID 1918;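 active means signal ratio slope over the read window, or its plate-corrected B-score, at least 3 SD from the plate mean, either direction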;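 further: B-score of the F/F0 ratio slope over 7 to 12 s after thallium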
KCC2 secondary: KCC2 (human) modulation, secondary assay. shares compounds with Cl transport mod. HEK293-KCC2, thallium flux, FluoZin2 fluorescence; hits give high values. normalised thallium flux (F/F0 slope) at 10 µM. 15% of 3,700 active. AID 1713;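 active means thallium flux slope above the same plate's solvent-only control mean plus 3 SD; inconclusive means the two replicate wells disagree; inactive means no significant difference from solvent-only control wells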
KCC2 bumet counter: thallium flux despite bumetanide block in KCC2 cells, secondary assay 3; shares compounds with Cl transport mod; AID 1714; normalized thallium flux at 10 µM; 49% of 3,700 active; HEK293-KCC2 + bumetanide/ouabain, thallium flux FluoZin2; hits give high values;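 active means thallium entry rate above the same plate's blocked-transporter control wells by more than 3 SD; inconclusive means the two repeat wells disagree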;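 further: raw slope of fluorescence over initial fluorescence between 10 and 20 s after thallium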
KCC2 sec2: KCC2 (human) modulation, second secondary assay; AID 1715; 23% of 3,700 active; normalized thallium flux at 10 µM; HEK293-KCC2, thallium flux FluoZin2 fluorescence; actives lie on both sides; F/F0 rise rate, 10–20 s post-thallium; shares compounds with Cl transport mod;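 active means thallium flux slope more than 3 SD above or below the plate's solvent-only control mean, mostly below; inconclusive means the two repeat wells disagreed; inactive means no significant shift from solvent-only controls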
HEK293 Tl flux: counter-screen for KCC2 modulators: effect in parental HEK293 cells; thallium flux rate (normalised fluorescence) at 10 µM; shares compounds with Cl transport mod; 46% of 3,700 active; thallium flux FluoZin2, ouabain; baseline-ratio fluorescence slope, 10–20 s after thallium;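 active means thallium flux rate significantly above the same plate's solvent-only control wells, beyond their mean plus 3 SD; inconclusive means the two replicate wells gave conflicting results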
KCC2 ouabain: KCC2 (human) modulation, ouabain retest | shares compounds with Cl transport mod | HEK293-KCC2, thallium flux FluoZin2 fluorescence; bidirectional: low = inhibitor, high = activator | raw Tl+ flux slope (below DMSO = inhibition, above = activation) at 10 µM | 48% of 3,700 active;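 active means thallium flux slope beyond 3 SD from same-plate DMSO control mean in most replicates, usually higher, sometimes lower; inconclusive means repeat tests gave conflicting results; inactive means no significant difference from controls in most replicates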;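 further: slope of initial-normalized fluorescence between seconds 10 and 20 after thallium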
HEK293 Tl flux2: acts in parental HEK cells, second KCC2 counter-screen | thallium flux slope at 10 µM | HEK293 parental, thallium flux FluoZin-2 fluorescence slope | shares compounds with Cl transport mod | 33% of 3,700 active;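 active means thallium flux slope above the same plate's solvent-control mean plus 3 SD in both duplicate wells; inconclusive means duplicate wells that disagreed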;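 further: run without ouabain in cells lacking the KCC2 cotransporter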
Each line names hits and unclear results; the compound was inactive in the other large screens (follow-up assays come after a bar, where shown).

C/C(=N\NC(=O)c1cccc([N+](=O)[O-])c1)c1cccs1	Cl transport mod 3.8 (no result: WT yeast gro inh) | KCC2 secondary inactive | KCC2 bumet counter 0.023 | KCC2 sec2 inactive | HEK293 Tl flux 0.017 | KCC2 ouabain inconclusive | HEK293 Tl flux2 inconclusive
CCc1ccc(-c2nc(-c3ccncc3)no2)cc1	none (no result: ROMK mod)
Cc1ccc(C)c(NC(=O)C(Sc2nnc(-c3cccs3)o2)c2ccccc2)c1 (stereo not drawn)	none (no result: ROMK mod)
CN(C)c1ccc(-c2nnn(Cc3ccccc3Br)n2)cc1	Cl transport mod -4.27 (no result: ROMK mod) | KCC2 secondary inactive | KCC2 bumet counter 0.0112 | KCC2 sec2 inactive | HEK293 Tl flux inconclusive | KCC2 ouabain inactive | HEK293 Tl flux2 inactive
Cc1ccc2c(c1)c(Sc1ccccc1)c(CC(=O)O)n2C	none
Cc1ccccc1-n1c(SC2CCOC2=O)nnc1-c1ccncc1 (stereo not drawn)	none
CC1CCN(C(=O)N2c3ccccc3Sc3ccccc32)CC1	none
COc1ccccc1NC(=O)CSc1nccc(=O)[nH]1	none (no result: ROMK mod)
CCN(CC(=O)NC(C)C)C(=O)Cc1ccc(C)c(C)c1	none
CSC1=NS(=O)(=O)c2c(C)nn(C)c2S1	Cl transport mod -4 (no result: WT yeast gro inh, ROMK mod) | KCC2 secondary inactive | KCC2 bumet counter inactive | KCC2 sec2 inactive | HEK293 Tl flux inconclusive | KCC2 ouabain inactive | HEK293 Tl flux2 inconclusive
Cn1/c(=N\NC(=O)c2ccccc2Cl)sc2ccccc21	none
CC(C)NC(=O)c1onc(CSc2ccc(Cl)cc2)c1C(=O)NC(C)C	Cl transport mod 2.4 (no result: WT yeast gro inh, RBBP9 inh, ROMK mod) | KCC2 secondary inactive | KCC2 bumet counter inactive | KCC2 sec2 inactive | HEK293 Tl flux inactive | KCC2 ouabain inactive | HEK293 Tl flux2 inactive
C/C(CCC(C)C)=N\Nc1cc(C)c2ccccc2n1	none
CC1Cc2ccccc2N1C(=O)CSc1nnc(CNc2ccccc2)o1 (stereo not drawn)	none (no result: Cl transport mod, ROMK mod) | KCC2 secondary inactive | KCC2 bumet counter inactive | KCC2 sec2 0.023 | HEK293 Tl flux inactive | KCC2 ouabain 0.013 | HEK293 Tl flux2 inactive
Cn1c(-c2csc(-c3ccccc3)n2)n[nH]c1=S	Cl transport mod 5.2 | KCC2 secondary inactive | KCC2 bumet counter 0.021 | KCC2 sec2 inactive | HEK293 Tl flux 0.017 | KCC2 ouabain 0.028 | HEK293 Tl flux2 0.02
Cc1ccc(-c2csc(NC(=O)CCNC(=O)c3ccccc3Cl)n2)cc1	Cl transport mod -3.8 | KCC2 secondary inactive | KCC2 bumet counter inactive | KCC2 sec2 inconclusive | HEK293 Tl flux inactive | KCC2 ouabain inconclusive | HEK293 Tl flux2 inactive
Cn1cc(CN2CCC(CO)(CCCc3ccccc3)CC2)c(-c2ccccc2)n1	none (no result: WT yeast gro inh, ROMK mod)
COc1ccc(C(=O)CSc2nnnn2Cc2ccccc2)cc1	Cl transport mod -6.4 | KCC2 secondary inactive | KCC2 bumet counter 0.0074 | KCC2 sec2 0.025 | HEK293 Tl flux inactive | KCC2 ouabain inconclusive | HEK293 Tl flux2 inactive
N#CC1(C#N)[C@@H](C(=O)C23CC4CC(CC(C4)C2)C3)C12CCOCC2	none
OCCC1CN(Cc2nc3ccccc3s2)CCN1CCc1ccccc1 (stereo not drawn)	none
CCOC(=O)C1=NN(C(=O)c2cccc(Br)c2)C(O)(C(C)(C)C)C1 (stereo not drawn)	Cl transport mod 107 (no result: WT yeast gro inh, ROMK mod) | KCC2 secondary 0.048 | KCC2 bumet counter 0.13 | KCC2 sec2 0.052 | HEK293 Tl flux inconclusive | KCC2 ouabain 0.099 | HEK293 Tl flux2 0.039
Cc1ccc(-c2noc(C3CCCN(C(=O)c4ccc(F)cc4F)C3)n2)cc1 (stereo not drawn)	none
O=C1Nc2ccccc2S/C1=C/Nc1cccc(Cl)c1	none (no result: Cl transport mod, 14-3-3 Bad PPI) | KCC2 secondary inactive | KCC2 bumet counter inconclusive | KCC2 sec2 inactive | HEK293 Tl flux inactive | KCC2 ouabain 0.015 | HEK293 Tl flux2 inactive
CCn1nc([N+](=O)[O-])c(C(C#N)c2nc3ccccc3n2C)c(Cl)c1=O (stereo not drawn)	none
CCCOc1ccc(C2C(=O)N(C3CCCCC3)CC(=O)N2CCCOCC)cc1OC (stereo not drawn)	none (no result: Cl transport mod, ROMK mod) | KCC2 secondary inactive | KCC2 bumet counter inactive | KCC2 sec2 inactive | HEK293 Tl flux inactive | KCC2 ouabain inactive | HEK293 Tl flux2 inactive
CCn1c(-c2cc(-c3ccc(C)cc3)nc3ccccc23)n[nH]c1=S	Cl transport mod 7.9 | KCC2 secondary inconclusive | KCC2 bumet counter 0.049 | KCC2 sec2 inactive | HEK293 Tl flux 0.015 | KCC2 ouabain 0.039 | HEK293 Tl flux2 0.017
CCCN(CC1CC1)C(=S)NC(=O)c1ccc(S(=O)(=O)N2CCOCC2)cc1	Cl transport mod 5.64 | KCC2 secondary inactive | KCC2 bumet counter 0.0186 | KCC2 sec2 inactive | HEK293 Tl flux 0.0166 | KCC2 ouabain 0.0237 | HEK293 Tl flux2 0.018
CC1=C(C(=O)OCc2ccccc2)C(c2ccco2)C2=C(CC(C)(C)CC2=O)N1 (stereo not drawn)	Cl transport mod -4.3 | KCC2 secondary inconclusive | KCC2 bumet counter inactive | KCC2 sec2 inactive | HEK293 Tl flux inactive | KCC2 ouabain 0.05 | HEK293 Tl flux2 inconclusive
CCOC(=O)C1=NN(C(=O)COc2ccccc2)C(O)(c2ccc(Cl)cc2)C1 (stereo not drawn)	Cl transport mod 6.7 | KCC2 secondary 0.012 | KCC2 bumet counter 0.029 | KCC2 sec2 inactive | HEK293 Tl flux 0.013 | KCC2 ouabain inactive | HEK293 Tl flux2 inconclusive
COc1cc(C(=S)N2CCOCC2)cc(OC)c1OC(=O)Cc1ccc(F)cc1	Cl transport mod -4.31 (no result: ROMK mod) | KCC2 secondary inactive | KCC2 bumet counter inactive | KCC2 sec2 0.028 | HEK293 Tl flux inactive | KCC2 ouabain 0.0159 | HEK293 Tl flux2 inactive
O=C(NNC(=S)Nc1cccc(Cl)c1)c1ccccc1OC(F)F	Cl transport mod 6.4 (no result: ROMK mod) | KCC2 secondary inactive | KCC2 bumet counter 0.033 | KCC2 sec2 inactive | HEK293 Tl flux 0.017 | KCC2 ouabain 0.036 | HEK293 Tl flux2 0.012
